UPR CHOP act: apoptotic UPR (CHOP) activation | CHO-CHOP luciferase reporter, luminescence; percent of tunicamycin response over DMSO baseline | activation, % at 10 µM | 330,000 tested, 0.34% active | AID 449763;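 active = at 10 µM dose, activation of 40% or more, normalized to positive control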;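 note: 100% = tunicamycin at 10 µg/mL and 0% = DMSO alone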
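Dosing – one dose, 10 µM in 0.5% DMSO · System – CHO-CHOP cells, stable luciferase reporter of PERK-eIF2a-CHOP signalling · Input – 500 cells/well · Control set – tunicamycin 10 µg/mL final as positive, DMSO-only wells as negative · Timing – 6 h compound treatment, 37 °C · Measure – % activation vs tunicamycin · Technique – luminescence read with Steady-Glo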
L major viab: inhibitors of Leishmania major promastigote growth; Leishmania major promastigotes, resazurin fluorescence viability; inhibition, % at 10 µM; 200,000 tested, 9% active; AID 1063; in the data active = inhibition above about 50%;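 note: promastigotes grown with compound for 44 hours at 28 °C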
T cruzi inh: blocks replication of Trypanosoma cruzi; T. cruzi beta-gal in NIH3T3, luminescence, 90 h; inhibition, % (concentration not given with the values); 300,000 tested, 1.4% active; AID 1885;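 active = mean inhibition across valid replicates above about 55%, limit read from the data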;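 note: signal also drops with host cell toxicity which is not excluded here; 0% = plate median of DMSO wells and 100% = zero luminescence signal; higher percent means less beta-gal luminescence so fewer parasites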
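Assay system: NIH/3T3 fibroblasts plus reporter T. cruzi. Amount: NIH/3T3 cells, 5,000 per well. Buffer or medium: DMEM, 2% fetal bovine serum. Doses: compound pinned at 50 nL/well, DMSO. Schedule: ≥90 h infection period, 3 h prior cell attachment. Signal: luminescent β-galactosidase signal after 60 min lysis. Read-out: parasite load inhibition, %.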
CHOP inh: inhibitors of CHOP induction in ER stress response. CHO-K1 CHOP-promoter luciferase, tunicamycin-induced, 15-18 h. 220,000 tested, 3.8% active. inhibition, % at 10 µM;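 active = compounds that reduced the stress-induced luciferase reporter signal by more than about 70% of percent inhibition, limit read from the data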;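 note: 0% = tunicamycin plus vehicle and 100% = wells without tunicamycin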
Dynein cargo inh: dynein cargo transport inhibition | 3617.4 mouse cells, GR-EGFP nuclear translocation imaging; test concentration mostly 20 µM; stimulated with dexamethasone, 1 µM; hits give low values | z-score, hits read low | 220,000 tested, 0.47% active | AID 1381;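 active = plate z-score of nuclear minus cytoplasmic receptor signal below a set negative limit, without overly bright fluorescence or cell loss, cut at about -3.5 in these data, passing the limit was not always enough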;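 note: z-score of nuclear minus cytoplasmic ring GR-EGFP intensity difference per well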
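medium = tetracycline-free induction medium containing charcoal-stripped FBS | also added = 1.0 µM final dexamethasone stimulus | schedule = 48 h induction, 1 h compound, 30 min dex at 37 °C | technique = fixed, Hoechst-stained cells imaged at 10x for EGFP | measure = GR-EGFP nuclear translocation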
XBP1 UPR activ: activators of adaptive arm of unfolded protein response (XBP1); CHO-XBP1 luciferase reporter, IRE1-XBP1 UPR activation, luminescence; percent of tunicamycin response, DMSO as zero; AID 463104; activation, % at 20 µM; 330,000 tested, 0.33% active;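 active = versus positive control, 20 µM dose yields 30% or more activation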;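 note: 100% = tunicamycin at 10 µg/mL and 0% = DMSO only wells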
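assay system = CHO-XBP1 luciferase reporter cells | amount = 1000 cells/well | buffer or medium = F12 plus 10% FBS | compound dosing = single point, 20 µM final compound, 1% DMSO | incubation = 16-18 h cell attachment at 37 °C, then 6 h compound exposure | detection = Steady-Glo luminescence read | controls = tunicamycin 10 µg/mL and vehicle-only wells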
Starred values were filed as active, the others as inactive; ? = inconclusive; nt = no result shown. Shown is part of a subset that was picked to be rich in hits.

SMILES	UPR CHOP act	L major viab	T cruzi inh	CHOP inh	Dynein cargo inh	XBP1 UPR activ
OC[C@H]1OC(O)[C@H](O)[C@@H]1O (stereo partly drawn)	-2	nt	nt	nt	nt	-4
O=C(Cn1cc(C(F)(F)F)cc(Cl)c1=O)NCCc1ccc(Cl)cc1Cl	-1	nt	-6	74*	-0.58	-3
COc1ccc(C)cc1NC(=O)CN1CCN(CC(=O)Nc2ccccc2F)CC1	0	7	-1	79*	-0.22	-6
Cc1cc(C)cc(N(C(=O)c2snc(C(N)=O)c2N)C(C(=O)NCC2CCCO2)c2cccs2)c1 (stereo not drawn)	1	28	46	4	0.54	-3
Cc1cc(-n2cccn2)ccc1CN1CCN(CC(C)C)C(CCO)C1 (stereo not drawn)	0	nt	18	15	-0.094	-2
COc1c(C)cccc1C(=O)Nc1ccc(N2CCN(S(C)(=O)=O)CC2)cc1	5	-1	-13	-50	-0.25	0
CCOc1ccc(-n2c(-c3ccc(Cl)cc3)c[n+]3c2SCC3)cc1	1	100*	62*	-10	1	-3
Cn1c(N/N=C2\CCCc3ccccc32)nc2c1c(=O)n(Cc1ccc(F)cc1)c(=O)n2C	nt	17	-2	83*	-0.34	nt
CCC(=O)Nc1ccc2nc(C3CC3)n(Cc3ccc(C(C)(C)C)cc3)c(=O)c2c1	5	nt	58*	47	1	0
CCN/N=C(\Cc1nc2ccccc2[nH]1)c1ccccc1	2	75*	-2	19	-0.42	1
CC(C)OCCCNC(=O)Cn1ccc2cc(S(=O)(=O)N3CCCCC3)ccc21	1	nt	5	nt	nt	-3
O=C(c1cccc(F)c1)N1C2C=CC(C2)C1(C(F)(F)F)C(F)(F)F (stereo not drawn)	1	-7	-15	13	-0.027	-1
O=C(N/N=C1\CCCc2ccccc21)c1cccc([N+](=O)[O-])c1	1	0	-4	33	-0.3	3
CC(C)Cc1nnc(NC(=O)CCC(=O)NC2CCCCCC2)s1	2	nt	0	nt	nt	-1
CCOc1ccc(C(=O)OC(C)CN2CCN(C)CC2)cc1 (stereo not drawn)	2	nt	42	nt	nt	13
Cc1ccc(S(=O)(=O)Nc2ccc(NC(=O)CN3CCCCC3)c(Cl)c2)cc1	0	5	-2	95*	-0.38	1
O=S(=O)(NCC(c1ccco1)N1CCCCC1)c1ccccc1C(F)(F)F (stereo not drawn)	-1	nt	nt	nt	nt	0
NC(N)=Nc1nc2ccc(Cl)cc2c(=O)[nH]1	nt	19	-7	-3	0.32	nt
COc1ccc(NC(=O)CN2CCN(C3c4ccccc4-c4ccccc43)CC2)c(OC)c1	6	44	34	35	0.31	-4
CCN(CC)CCNC(=O)Cc1c(C(=O)O)n(CC)c2ccccc12	1	-8	-8	11	0.14	-3
O=C(c1ccccc1Br)N(Cc1ccccc1)c1ccccc1	-1	nt	5	nt	nt	0
O=C(CSc1ccc(Cl)cc1)N1CCN(c2ccc([N+](=O)[O-])cc2Cl)CC1	2	0	?	78*	0.3	-2
Cc1ccc(S(=O)(=O)CC(=O)N2CC(C)OC(C)C2)cc1 (stereo not drawn)	-1	nt	-24	nt	nt	1
CCn1c(NC(=O)c2ccc(C)cc2)c2ccccc2nc1=O	-2	77*	-1	7	0.92	1
CCCCN(CC)CCCNC(=S)Nc1ccc2nc3n(c(=O)c2c1)CCCCC3	0	5	56*	-36	-0.52	-3
SMILES	UPR CHOP act	L major viab	T cruzi inh	CHOP inh	Dynein cargo inh	XBP1 UPR activ
CCOC(=O)N/N=C\c1ccc([N+](=O)[O-])o1	2	98*	75*	-10	1.8	2
O=[N+]([O-])c1cccc(S(=O)(=O)NCCCn2ccnc2)c1	1	nt	-3	nt	nt	-3
CC(=O)c1cccc(NC(=O)Cc2ccc3c(c2)CCCC3)c1	1	81*	-5	-11	0.84	-5
Oc1c(C=Nc2cccc3cccnc23)sc2ccccc12	59*	99*	55*	-48	-0.45	39*
Cc1cccc(-c2nc(CS(=O)CC(=O)NCCc3ccc(Cl)cc3)c(C)o2)c1 (stereo not drawn)	-1	nt	22	nt	nt	-3
O=S(=O)(NCC(c1ccc2c(c1)OCO2)N1CCOCC1)c1ccccc1 (stereo not drawn)	1	nt	-2	nt	nt	1
N#Cc1cc(C(=O)c2cc(Cl)ccc2O)cn(-c2ccccc2)c1=O	-1	3	13	14	-0.37	-2
CSCCCNC(=O)c1ccc(OC2CCN(CCc3ccccc3)CC2)cc1	2	75*	-10	8	0.14	1
COc1ccccc1NC(=O)CC1C(=O)NCCN1C(=O)Nc1ccc(Cl)c(Cl)c1 (stereo not drawn)	1	67*	-13	42	0.99	4
S=C(NCc1ccc(Cl)cc1Cl)NC1CCCCC1	0	3	25	62	-1	-3
CCC(=O)Nc1ccc2c(c1)nc1n2CCN(CCOC)C1	1	nt	0	nt	nt	-6
Cc1cccc(-c2nsc(SCC(=O)Nc3nccs3)n2)c1	0	0	-7	87*	-0.4	0
Cc1ccccc1NC(=O)c1ccc(Cl)c(NC(=O)c2ccncc2)c1	1	-13	-22	5	-0.87	1
Cc1ccc(-n2cc(CN(C)Cc3nccn3C)c(-c3ccc(F)cc3)n2)cc1	0	80*	48	30	0.12	1
Cc1cc(C)c(NS(=O)(=O)c2cccc3cccnc23)c(C)c1	-1	11	-1	4	0.98	-1
CSCCC(NC(=O)c1cccc(S(=O)(=O)N2CCOCC2)c1)C(=O)Nc1ccc(F)cc1 (stereo not drawn)	1	73*	-3	13	0.31	-3
CCC(Sc1nc2cc3c(cc2c(=O)n1Cc1ccco1)OCO3)C(=O)Nc1cccc(OC)c1 (stereo not drawn)	-2	96*	35	56	-0.12	-1
Cc1ccc(C)n1-n1c(C)nc2sc(-c3ccccc3)cc2c1=O	2	6	11	77*	-0.75	-4
Cc1cc(C(=O)Nc2cccc(C(=O)O)c2)c(C)o1	0	-4	-21	15	1.2	-2
COc1ccc(C)cc1S(=O)(=O)Nc1cccc(C)c1	0	23	13	-9	1.5	-1
O=C(NCCOc1ccccc1)c1cc(C(=O)NCCOc2ccccc2)cc([N+](=O)[O-])c1	3	98*	68*	40	-0.58	-2
